This is a sample that favours compounds with a hit; in the whole collection about 1.8% have one here.
CHRM5 agonist = CHRM5 agonism in calcium assay; P08912; hit rate 0.19% among 360,000; CHO-K1 hM5 cells, Fluo-8 calcium fluorescence; 0% DMSO wells, 100% maximal acetylcholine response; activation, % at 3 µM;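 active = activation above the run's mean over test compounds plus 3 SD, cut at about 23% in these data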;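 note: signal is peak over basal fluorescence ratio across the kinetic read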
M4 PAM = positive allosteric modulators of human muscarinic M4 receptor | P08173 | CHO-K1 hM4/Gqi5, Fluo-8 calcium fluorescence, ACh EC20; 0% = ACh EC20, 100% = maximal ACh | activation, % at 3 µM | hit rate 0.4% among 360,000 | AID 624126;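 active = activation above its plate's cutoff, the mean activation of sample wells plus 3 SD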
Target sequence (P08173 whole entry, looked up): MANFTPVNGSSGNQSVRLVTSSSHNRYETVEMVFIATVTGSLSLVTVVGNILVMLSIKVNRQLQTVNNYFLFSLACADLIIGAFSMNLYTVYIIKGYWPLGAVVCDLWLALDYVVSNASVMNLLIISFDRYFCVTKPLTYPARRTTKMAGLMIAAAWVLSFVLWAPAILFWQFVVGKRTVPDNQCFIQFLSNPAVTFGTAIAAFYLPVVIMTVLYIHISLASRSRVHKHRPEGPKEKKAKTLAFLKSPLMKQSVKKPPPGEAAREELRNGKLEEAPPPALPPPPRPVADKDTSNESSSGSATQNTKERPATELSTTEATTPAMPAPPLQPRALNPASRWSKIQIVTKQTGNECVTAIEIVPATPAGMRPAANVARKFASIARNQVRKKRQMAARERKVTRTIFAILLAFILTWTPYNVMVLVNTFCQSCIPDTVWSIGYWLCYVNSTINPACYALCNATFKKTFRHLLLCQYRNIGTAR
CHRM4 antagonist = CHRM4 antagonism in calcium assay | hit rate 0.73% among 360,000 | inhibition, % at 3 µM | P08173 | AID 624125 | CHO-hM4 cells, ACh EC80, Fluo-8 calcium fluorescence;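 active = inhibition above its plate's cutoff, the mean inhibition of sample wells plus 3 SD, cut at about 27% in these data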;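 note: 0% = acetylcholine EC80 with DMSO and 100% = DMSO without agonist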
M4 ag = agonists of human muscarinic M4 receptor (CHRM4); P08173; activation, % at 3 µM; hit rate 0.14% among 360,000; AID 624127; CHO-K1 hM4/Gqi5, Fluo-8 calcium fluorescence; vehicle 0%, full acetylcholine response 100%;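 active = activation above the run mean over all test wells plus 3 SD, cut at about 32% in these data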;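 note: peak over basal fluorescence ratio per well then scaled between controls; 0% = DMSO wells and 100% = acetylcholine at EC100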
CHRM5 PAM = CHRM5 positive allosteric modulation; P08912; activation, % at 3 µM; AID 624038; hit rate 0.3% among 360,000; CHO-K1 hM5, Fluo-8 calcium, ACh EC20 PAM; 0% = ACh EC20, 100% = ACh EC100;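 active = activation above the run cutoff, the mean activation of all test compounds plus 3 SD, cut at about 18% in these data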
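Replicates: One well per compound, no replicates | System: Human M5 receptor in CHO-K1 cells | Benchmarks: Low control EC20 acetylcholine (0%), high control EC100 acetylcholine (100%) | Probe or stimulus: Acetylcholine, EC20 level | Times: Fluo-8 loading 80 min at 37 °C plus 30 min room temperature | Signal: Intracellular calcium via Fluo-8 fluorescence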
CHRM5 antagonist = CHRM5 antagonism in calcium assay. P08912. CHO-hM5 cells, Fluo-8 calcium fluorescence, ACh EC80. inhibition, % at 3 µM. hit rate 0.59% among 360,000;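 active = inhibition above a per-plate cutoff, the mean of that plate's test compounds plus 3 SD, cut at about 27% in these data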;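 note: 0% = acetylcholine EC80 with DMSO and 100% = DMSO without agonist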
Starred values were filed as active, the others as inactive.

SMILES	CHRM5 agonist	M4 PAM	CHRM4 antagonist	M4 ag	CHRM5 PAM	CHRM5 antagonist
CCOc1ccc(/C=C2\SC(=S)NC2=O)cc1OC	1.1	-1.8	-1.9	2.6	-1.1	-5.3
Cc1occc1C(=O)NNC(=O)Nc1ccc(F)cc1F	1.6	-4.9	3.3	1.1	-3.3	-2.5
COC(=O)c1ccccc1S(=O)(=O)N1CCC(C(=O)NCc2ccco2)CC1	0.0	23.4*	-4.2	0.8	10.9	1.2
O=C(COC(=O)c1ccc(Cl)nc1)NC1CCCCCC1	-0.2	26.1*	-1.1	0.4	-0.5	2.0
NC(=O)c1nc(C(=O)N2CCCCC2)c2ccccc2n1	3.5	6.0	-4.6	0.9	8.1	11.0
COc1ccc(/C=C2/C(=O)ON=C2c2ccccc2)cc1OC	-0.3	7.8	-11.1	0.7	23.0*	-10.9
O=c1nc(SCc2c(F)cccc2Cl)nc(-c2ccc(Cl)cc2)[nH]1	-3.5	38.6*	-20.1	0.7	3.5	5.0
COc1ccc(NC(=O)c2cccc(OC(F)F)c2)cc1Cl	1.1	-3.7	0.5	7.7	-7.1	-9.5
Cc1cccc(C(=O)NC(=S)NNC(=O)COc2c(C)cccc2C)c1	-0.1	22.9*	2.7	1.4	-1.9	-1.2
CCCS(=O)(=O)NC(=O)C1(C)CCN(C(=O)c2cccc(OC(F)(F)F)c2)C1 (stereo not drawn)	0.1	-1.0	1.8	-0.3	-0.6	3.9
C[C@@H]1CN([C@H](C)CO)C(=O)c2c(c3ccccc3n2C)-c2ccccc2CO[C@@H]1CN(C)S(=O)(=O)c1cccs1	1.3	5.7	-19.6	3.7	3.1	-0.1
COc1ccc(/C=N/NC(=O)CCn2cnc(-c3ccccc3)c2-c2ccccc2)cc1	1.1	6.7	85.2*	0.1	-2.1	-3.1
Cc1ccc(C(C)n2cc(C(=O)NCc3cccnc3)nn2)cc1 (stereo not drawn)	5.5	11.2	-5.8	3.2	18.4*	-5.6
CCOc1ccc(CCNC(=O)Cn2ccc3ccccc3c2=O)cc1OCC	0.3	6.6	-1.4	0.5	20.2*	-0.2
O=C(Nc1ccccc1C(=O)O)c1cc(S(=O)(=O)N2CCCCCC2)ccc1Cl	0.4	15.0	-0.8	-2.0	5.9	-7.3
Cc1cc(/C=C2/C(=O)N(C)C(=S)N2C)ccc1N1CCCC1	9.9	3.5	2.2	4.0	-3.9	13.8
O=C(Nc1ccc(F)cc1F)C1CCN(S(=O)(=O)c2cccnc2)CC1	-4.0	3.0	2.4	1.1	0.0	4.4
CNc1cc(-c2cccc(N(C)C)c2)ncn1	0.0	1.2	1.0	0.2	0.3	7.7
CCOC(=O)C(=O)Nc1ccc(OC)c(Cl)c1	-3.0	23.1*	-3.3	2.4	0.5	5.2
C[C@H]1CN([C@@H](C)CO)C(=O)c2cccc(NC(=O)Nc3ccc(C(F)(F)F)cc3)c2O[C@H]1CN(C)C	2.1	16.5	-0.8	0.5	20.5*	-5.0
C[C@H]1CC[C@@]2(O[C@@H](CCO)C[C@@H](O)[C@@H]2O)O1	3.6	13.8	2.7	0.9	1.0	-0.8
CC(C)CN(C(=O)COC(=O)CCc1nc2ccccc2s1)c1c(N)n(Cc2ccccc2)c(=O)[nH]c1=O	3.8	17.1	-4.5	0.8	4.2	-4.4
Cc1ccc(N2C(=O)c3cccc4c(N)ccc(c34)C2=O)c2cccnc12	37.8*	5.8	-1.9	16.3	-12.0	3.8
CCN(CC)c1ccc2cc(-c3nc4ccccc4n3C)c(=O)oc2c1	7.6	0.9	7.0	20.3	-5.3	5.4
Cc1ccnc(SCc2ccc(C(=O)O)cc2)n1	0.3	4.7	-21.6	1.6	-3.7	2.5
SMILES	CHRM5 agonist	M4 PAM	CHRM4 antagonist	M4 ag	CHRM5 PAM	CHRM5 antagonist
COc1cccc(NC(=O)c2nc3nc(C)cc(C(F)F)n3n2)c1	0.4	8.2	-20.6	0.5	-4.8	3.2
CCN1CCN(CC(=O)Nc2ccc3c(c2)OCCO3)C(=O)C1=O	0.7	30.6*	-12.4	-0.2	-4.5	-4.4
CCCc1nnc(SCC(=O)NC2CC2)n1C	-0.7	0.0	-1.3	-0.4	0.0	3.5
CC(=O)c1cccc(OCC(=O)Nc2ccccc2N2CCOCC2)c1	1.2	-3.8	-14.1	20.2	-21.8	5.3
CC(C)CNC(=S)NNC(=O)CC(C)O (stereo not drawn)	-2.2	-4.8	4.5	-0.1	18.3*	-1.2
Nc1nnc(-c2cccc([N+](=O)[O-])c2)o1	-4.3	-8.7	6.6	1.6	-2.2	6.7
CN(C)S(=O)(=O)c1cccc(C(=O)OCC(=O)Nc2sccc2C(N)=O)c1	14.7	-20.3	38.4*	30.4	-19.8	16.0
O=C(NCc1ccccc1)C(C1CC1)n1c(=O)c(-c2cc3ccccc3[nH]2)nc2ccccc21 (stereo not drawn)	5.3	16.6	-0.1	5.9	13.9	-5.6
O=C(NC1CCCCC1)C(c1ccncc1)N(C(=O)c1csnn1)c1ccc(F)cc1 (stereo not drawn)	-4.3	1.7	-5.2	0.6	-3.2	12.6
CN1CCCCC1CCN1c2ccccc2Sc2ccc(S(C)=O)cc21 (stereo not drawn)	-1.7	-18.0	88.0*	0.6	-18.4	98.4*
S=C1NCCN1CC1CCN(CCC23CC4CC(CC(C4)C2)C3)CC1	-3.0	-15.0	57.9*	2.7	-15.9	10.9
Cc1ccnc(NC(=O)CCNC(=O)c2ccccc2Cl)c1	-3.4	21.4*	-3.5	0.5	-3.5	7.6
CCCCOC(=O)CSc1nc(N)c(C#N)c(-c2ccc(OCC)cc2)c1C#N	-0.9	-3.5	9.5	-0.1	0.1	6.2
Cc1ccc(NC(=S)NC(NC(=O)c2ccccc2)C(Cl)(Cl)Cl)c(C)c1 (stereo not drawn)	5.9	12.1	-24.3	7.6	-17.0	12.6
CC1CN(S(=O)(=O)c2cc(C(=O)N3CCCCC3C)ccc2Cl)CC(C)O1 (stereo not drawn)	6.3	11.2	0.0	4.8	4.8	16.6
O=C1CSC(=S)N1c1ccc(F)c(Cl)c1	6.2	-6.9	4.0	12.4	-12.4	33.1*
Cc1c(C(=O)N2CCCC2)c(S(=O)(=O)Nc2cccc(Br)c2)c(C)n1C	-2.7	3.0	-9.2	2.2	2.3	-13.2
C/C(=N/OC(=O)c1c(-c2ccccc2Cl)noc1C)c1cnccn1	-15.4	-20.9	33.9*	4.4	-33.1	4.0
